Reference: paper PMC3264876 (Pharmaceutical Research, 2011)

Assay: Nonsink release testing in MFDS
Assay type: physicochemical
Summary of the method: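 Nanoparticle or bulk crystalline suspensions (nanoparticles at about 6 mg/mL solids, various drug loadings) diluted to 40 μgA/mL in MFDS. MFDS: 7.3 mM NaTC, 1.4 mM POPC, phosphate/NaCl, pH 6.5, 290 mOsm. Stirred at 60 rpm. Duplicate aliquots per time point spun through 100-kDa MWCO filters, 12,000 rpm, 5 min. Free drug is dissolved plus micellar; split estimated from micelle partition coefficient and micelle volume fraction.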

## Cc1ccc(-c2cc(C(F)(F)F)nn2-c2ccc(S(N)(=O)=O)cc2)cc1 [celecoxib]
MFDS
  equilibrium partition coefficient into bile-salt micelles: approximately 1,000
MFDS pH 6.5, dose 40 μgA/mL
  maximum concentration in MFDS (dissolved plus in bile-salt micelles): 16 µg/mL
MFDS, 40 μgA/mL
  time to reach maximum concentration in MFDS: at least 1 h
MFDS, equilibrium
  concentration of celecoxib in bile-salt micelles: about 13.5 μg/mL
MFDS, from micelle partition coefficient and 0.5% micelle volume
  dissolved celecoxib concentration at equilibrium: approximately 2.5 μg/mL
